Assay results as given in ChEMBL document CHEMBL6177924, “Synthesis and antifungal evaluation of new azole derivatives containing 1,2,3-triazole” (RSC Med Chem, 2025).
Converted amounts (≈) assume the structure as drawn. The source made the active and inactive calls. The rule behind the calls is not given here.

Key:
[1] = tested on: Candida albicans; assay: Antifungal activity against drug sensitive Candida albicans SC5314 assessed as inhibition of fungal growth incubated for 24 hrs by CLSI protocol based microdilution method; type: functional
Procedure, shortened: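 Broth microdilution of log-phase C. albicans at 1×10^5 CFU/mL in Sabouraud liquid medium (SDB). Compounds serially diluted 5-fold to final 200-0.064 µg/mL, DMSO below 0.1%. Triplicate wells, 200 µL final volume, with growth, blank and fluconazole controls. Incubated 24 h at 30 °C, OD read at 630 nm; experiment repeated three times.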

[2] = tested on: Candida albicans; assay: Antifungal activity against drug resistant Candida albicans SC5314-FR assessed as inhibition of fungal growth incubated for 24 hrs by CLSI protocol based microdilution method; type: functional
Procedure, shortened: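 Fluconazole-resistant strain derived from SC5314 by fluconazole exposure. Log-phase cells at 1×10^5 CFU/mL in SDB. Drug fivefold serial dilutions, 200–0.064 µg/mL final, DMSO <0.1%, triplicate wells, 200 µL. Incubated 30 °C for 24 h and read at OD630. Growth, blank and fluconazole controls included. Run three times.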

[3] = tested on: Candida albicans; assay: Antifungal activity against Candida albicans SC5314 assessed as inhibition of fungal growth measured up to 48 hrs by time-killing curve analysis; type: functional, organism-based
Procedure, shortened: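 Log-phase cells at 1×10^5 CFU/mL in SDB, 10 mL per group. Drug at 0.27, 0.53 or 1.06 µg/mL, plus fluconazole and untreated controls. Shaken 150 r/min at 30 °C. Samples taken at 0, 4, 8, 12, 24, 36 and 48 h and read at A630, triplicate wells. Absorbance plotted against time.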

[4] = tested on: Candida albicans; assay: Antifungal activity against Candida albicans assessed as inhibition of mycelia formation measured after 4 to 8 hrs by inverted microscopic analysis; type: functional, organism-based; conditions: time 4-8 hrs
Procedure, shortened: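 Hyphae induced in SD + 10% FBS or in Spider medium, log-phase cells at 1×10^5 CFU/mL. Drug at 0.27, 0.53 or 1.06 µg/mL, with fluconazole and drug-free controls, 1 mL per well in 24-well plates, triplicate. […], and mycelium formation viewed and photographed by inverted microscope at 4 and 8 h.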

[5] = tested on: Cell membrane; assay: Induction of cell membrane permeability in Candida albicans assessed as increase in red fluorescence incubated for 16 to 24 hrs by PI staining based fluorescence microscopic analysis; type: subcellular; conditions: time 16-24 hrs
Procedure, shortened: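 C. albicans at 1×10^5 CFU/mL in SDB grown with drug (0.27, 0.53, 1.06 µg/mL), fluconazole or no drug at 30 °C, 150 r/min, for 16-24 h. Cells washed and resuspended in PBS at 2×10^6 CFU/mL. Stained with propidium iodide (final 5 µg/mL) 30 min at room temperature in the dark, then washed. Imaged by fluorescence microscopy and fluorescence intensity measured.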

[6] = tested on: Candida albicans; assay: Antibiofilm activity in Candida albicans SC5314 assessed as decrease in number of mycelia measured after 24 hrs by inverted microscopic analysis; type: functional, organism-based
Procedure, shortened: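 Log-phase cells at 1×10^5 CFU/mL in RPMI1640 + 10% FBS allowed to adhere 90 min at 30 °C in 24-well plates. Excess medium removed, then 1 mL medium with or without drug (0.27, 0.53, 1.06 µg/mL; fluconazole group) added for 24 h at 30 °C. Crystal violet stain 30 min, PBS washes ×3, biofilm viewed by inverted microscope.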

[7] = tested on: Cell membrane; assay: Induction of cell membrane permeability in Candida albicans assessed as increase in fluorescence intensity by multifunctional enzymatic assay; type: subcellular
[8] = tested on: Candida albicans; assay: Induction of morphological changes in Candida albicans assessed as normal cell wall appearance incubated for 16 to 24 hrs by transmission electron microscopic analysis; type: functional, organism-based; conditions: time 16-24 hrs
Procedure, shortened: (§1)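 Cells at 5×10^5 CFU/mL in SDB with drug (0.27, 0.53, 1.06 µg/mL), fluconazole or no drug. Shaken 150 r/min at 30 °C for 16–24 h, pelleted and PBS-washed. Fixed in 3% paraformaldehyde/2.5% glutaraldehyde at 4 °C, post-fixed in 1% OsO4, acetone-dehydrated and Epon-812 embedded. 60–90 nm sections stained with uranyl acetate and lead citrate, imaged by TEM.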

[9] = tested on: Candida albicans; assay: Induction of morphological changes in Candida albicans assessed as blurred spacing between cell wall and cell membrane incubated for 16 to 24 hrs by transmission electron microscopic analysis; type: functional, organism-based; conditions: time 16-24 hrs; procedure, shortened: as §1
[10] = tested on: Candida albicans; assay: Induction of morphological changes in Candida albicans assessed as loose distribution of cytoplasm incubated for 16 to 24 hrs by transmission electron microscopic analysis; type: functional, organism-based; conditions: time 16-24 hrs; procedure, shortened: as §1
[11] = tested on: Candida albicans; assay: Induction of morphological changes in Candida albicans assessed as absence of intracellular substance incubated for 16 to 24 hrs by transmission electron microscopic analysis; type: functional, organism-based; conditions: time 16-24 hrs; procedure, shortened: as §1
[12] = tested on: 16HBE14o-; assay: Cytotoxicity against human 16HBE14o- cells assessed as reduction in cell viability 0.032 to 100 microg/ml incubated for 48 hrs by CCK8 assay; type: toxicity, cell-based; conditions: dose 0.032-100 µg/ml
Procedure, shortened: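 16HBE cells seeded in RPMI1640 + 10% FBS + 1% antibiotics and attached 24 h at 37 °C. Medium replaced with drug in fivefold dilutions from 100 µg/mL, with fluconazole, growth and blank controls. Incubated 48 h, then CCK8 reagent added and plates incubated for viability read-out.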

Row | Compound | MIC50 [1] [µg/mL] | MIC50 [2] [µg/mL] | other results
1 | Clc1ccc(Cn2cc(COC(Cn3ccnc3)c3ccc(Cl)cc3Cl)nn2)cc1 (stereo unspecified) | 1.78 (≈ 3.85 µM) | 11 (≈ 23.7 µM) | –
2 | OC(Cn1cncn1)(Cn1cncn1)c1ccc(F)cc1F [FLUCONAZOLE] | 1.52 (≈ 4.96 µM) | > 200 | Activity [3]: Active; Activity [4]: Active; Activity [5]: Active; Small Amount Of Red Fluorescence Observed; Activity [6]: Active; Activity [7]: Active; Activity [8]: Active; Activity [9]: Active; Activity [10]: Active; Activity [11]: Active; Activity [12]: Non-toxic
3 | Cc1ccc(C(=O)Cn2cc(COC(Cn3ccnc3)c3ccc(Cl)cc3Cl)nn2)cc1 (stereo unspecified) | 3.34 (≈ 7.1 µM) | 26.2 (≈ 55.6 µM) | –
4 | O=C(Cn1cc(COC(Cn2ccnc2)c2ccc(Cl)cc2Cl)nn1)c1ccc(Br)cc1 (stereo unspecified) | 0.51 (≈ 0.953 µM) | 9.83 (≈ 18.4 µM) | –
5 | Clc1ccc(C(Cn2ccnc2)OCc2cn(Cc3ccc4ccccc4c3)nn2)c(Cl)c1 (stereo unspecified) | 1.57 (≈ 3.28 µM) | 4.57 (≈ 9.55 µM) | –
6 | O=C(Cn1cc(COC(Cn2ccnc2)c2ccc(Cl)cc2Cl)nn1)c1ccc(Cl)cc1Cl (stereo unspecified) | 8.72 (≈ 16.6 µM) | 19.9 (≈ 37.9 µM) | –
7 | Clc1ccc(C(Cn2ccnc2)OCc2cn(C/C=C/c3ccccc3)nn2)c(Cl)c1 (stereo unspecified) | 1.57 (≈ 3.46 µM) | 11.5 (≈ 25.2 µM) | –
8 | ClCCn1cc(COC(Cn2ccnc2)c2ccc(Cl)cc2Cl)nn1 (stereo unspecified) | 1.2 (≈ 2.99 µM) | 14.1 (≈ 35.3 µM) | –
9 | Clc1ccc(C(Cn2ccnc2)OCc2cn(Cc3ccccc3)nn2)c(Cl)c1 (stereo unspecified) | 6.63 (≈ 15.5 µM) | 21.5 (≈ 50.2 µM) | –
10 | CC(=O)Cn1cc(COC(Cn2ccnc2)c2ccc(Cl)cc2Cl)nn1 (stereo unspecified) | 90.8 (≈ 230 µM) | > 200 | –
11 | C=CCn1cc(COC(Cn2ccnc2)c2ccc(Cl)cc2Cl)nn1 (stereo unspecified) | 29.4 (≈ 77.8 µM) | 77.9 (≈ 206 µM) | –
12 | COC(=O)Cn1cc(COC(Cn2ccnc2)c2ccc(Cl)cc2Cl)nn1 (stereo unspecified) | 1.62 (≈ 3.95 µM) | > 200 | –
13 | O=[N+]([O-])c1ccc(Cn2cc(COC(Cn3ccnc3)c3ccc(Cl)cc3Cl)nn2)cc1 (stereo unspecified) | 21.6 (≈ 45.6 µM) | 72.4 (≈ 153 µM) | –
14 | O=C(Cn1cc(COC(Cn2ccnc2)c2ccc(Cl)cc2Cl)nn1)c1ccc(F)cc1F (stereo unspecified) | 0.69 (≈ 1.4 µM) | 19.3 (≈ 39.2 µM) | –
15 | O=C(Cn1cc(COC(Cn2ccnc2)c2ccc(Cl)cc2Cl)nn1)c1ccccc1Cl (stereo unspecified) | 4.71 (≈ 9.6 µM) | 24.1 (≈ 49 µM) | –
16 | COc1ccc(C(=O)Cn2cc(COC(Cn3ccnc3)c3ccc(Cl)cc3Cl)nn2)cc1OC (stereo unspecified) | 16.6 (≈ 32.2 µM) | 58.6 (≈ 113 µM) | –
17 | N#Cc1ccc(Cn2cc(COC(Cn3ccnc3)c3ccc(Cl)cc3Cl)nn2)cc1 (stereo unspecified) | 26.1 (≈ 57.6 µM) | 93.2 (≈ 206 µM) | –
18 | O=C(Cn1cc(COC(Cn2ccnc2)c2ccc(Cl)cc2Cl)nn1)c1ccccc1 (stereo unspecified) | 1.61 (≈ 3.53 µM) | 23.4 (≈ 51.3 µM) | –
19 | Clc1ccc(C(Cn2ccnc2)OCc2cn(Cc3ccc(Br)cc3)nn2)c(Cl)c1 (stereo unspecified) | 1.33 (≈ 2.62 µM) | 9.03 (≈ 17.8 µM) | –
20 | FC(F)(F)c1ccc(Cn2cc(COC(Cn3ccnc3)c3ccc(Cl)cc3Cl)nn2)cc1 (stereo unspecified) | 9.77 (≈ 19.7 µM) | 15 (≈ 30.1 µM) | –
21 | O=C(Cn1cc(COC(Cn2ccnc2)c2ccc(Cl)cc2Cl)nn1)c1ccc(F)cc1 (stereo unspecified) | 1.17 (≈ 2.47 µM) | 15.9 (≈ 33.6 µM) | –
22 | COC(=O)/C=C/c1ccc(Cn2cc(COC(Cn3ccnc3)c3ccc(Cl)cc3Cl)nn2)cc1 (stereo unspecified) | 16.5 (≈ 32.2 µM) | 17.8 (≈ 34.8 µM) | –
23 | Fc1ccc(Cn2cc(COC(Cn3ccnc3)c3ccc(Cl)cc3Cl)nn2)cc1F (stereo unspecified) | 11.4 (≈ 24.7 µM) | 21.4 (≈ 46 µM) | –
